Data published in ChEMBL document CHEMBL1641417, “Cytotoxicity and topoisomerase I/II inhibition of glycosylated 2-phenyl-indoles, 2-phenyl-benzo[b]thiophenes and 2-phenyl-benzo[b]furans” (Bioorg Med Chem, 2011).
Calls of active or inactive are those of the source. The rule behind the calls is not given here.

Key:
HepG2 [1] = test: Cytotoxicity against human HepG2 cells after 72 hrs by MTS assay; conditions: HepG2, 72 h
[2] = target: T1, DNA topoisomerase 1 (Homo sapiens) (UniProt P11387); test: Inhibition of human recombinant DNA topoisomerase 1-mediated DNA cleavage assessed as decrease in relaxation of supercoiled plasmid substrate DNA at 100 uM after 30 mins by agarose gel electrophoresis
T1 sequence (whole entry): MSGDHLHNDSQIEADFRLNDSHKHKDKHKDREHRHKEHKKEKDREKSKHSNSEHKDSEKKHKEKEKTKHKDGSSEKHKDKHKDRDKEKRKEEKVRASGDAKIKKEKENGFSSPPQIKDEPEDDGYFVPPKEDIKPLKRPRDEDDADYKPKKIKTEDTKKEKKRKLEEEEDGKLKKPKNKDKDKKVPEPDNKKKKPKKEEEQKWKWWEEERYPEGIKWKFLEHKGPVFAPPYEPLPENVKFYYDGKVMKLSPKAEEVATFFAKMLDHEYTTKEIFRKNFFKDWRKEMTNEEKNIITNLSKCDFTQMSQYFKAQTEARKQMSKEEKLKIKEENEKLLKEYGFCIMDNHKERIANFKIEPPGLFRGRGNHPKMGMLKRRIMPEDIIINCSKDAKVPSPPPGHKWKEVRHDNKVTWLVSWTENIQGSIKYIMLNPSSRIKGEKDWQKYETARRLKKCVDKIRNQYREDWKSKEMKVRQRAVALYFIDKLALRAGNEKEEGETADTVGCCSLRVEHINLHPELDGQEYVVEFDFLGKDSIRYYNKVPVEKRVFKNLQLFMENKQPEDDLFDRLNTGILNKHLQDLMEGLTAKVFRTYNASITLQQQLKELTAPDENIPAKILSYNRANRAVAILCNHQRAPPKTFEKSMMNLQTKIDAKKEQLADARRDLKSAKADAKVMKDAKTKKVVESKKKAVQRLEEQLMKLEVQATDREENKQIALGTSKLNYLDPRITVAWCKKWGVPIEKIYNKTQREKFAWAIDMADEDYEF

HT-29 [3] = test: Cytotoxicity against human HT-29 cells assessed as cell viability at 25 uM after 72 hrs by MTS assay; conditions: HT-29, 72 h
MCF7 [4] = test: Cytotoxicity against human MCF7 cells after 72 hrs by MTS assay; conditions: MCF7, 72 h
HT-29 [5] = test: Cytotoxicity against human HT-29 cells after 72 hrs by MTS assay; conditions: HT-29, 72 h
HT-29 [6] = test: Cytotoxicity against human HT-29 cells at 25 uM after 72 hrs by MTS assay
[7] = target: DNA topoisomerase 2-alpha (Homo sapiens) (UniProt P11388); test: Inhibition of human recombinant DNA topoisomerase 2alpha-mediated DNA cleavage assessed as decrease in relaxation of supercoiled plasmid substrate DNA at 100 uM after 30 mins by agarose gel electrophoresis
MCF7 [8] = test: Cytotoxicity against human MCF7 cells at 25 uM after 72 hrs by MTS assay
HepG2 [9] = test: Cytotoxicity against human HepG2 cells assessed as cell viability at 25 uM after 24 hrs by MTS assay; type: functional; conditions: HepG2, 24 h, read-out: Activity
Nucleic Acid = test: Binding affinity to DNA by ethidium bromide staining-based FID assay; set-up: concentration or dose not given beside the values
MCF7 [10] = test: Cytotoxicity against human MCF7 cells assessed as cell viability at 25 uM after 72 hrs by MTS assay; conditions: MCF7, 72 h
HepG2 [11] = test: Cytotoxicity against human HepG2 cells at 25 uM after 72 hrs by MTS assay
[12] = target: DNA topoisomerase 2-alpha (Homo sapiens) (UniProt P11388); test: Inhibition of human recombinant DNA topoisomerase 2alpha-mediated DNA cleavage assessed as decrease in relaxation of supercoiled plasmid substrate DNA at 20 uM after 30 mins by agarose gel electrophoresis
Vero = test: Cytotoxicity against african green monkey Vero cells after 3 days by MTS assay; type: cell-based; conditions: Chlorocebus sabaeus, 72 h
Outline: (§1)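 Non-tumour cells were CRL-7761 human skin, Vero monkey kidney (DMEM high glucose, 5% FBS, 10 mM HEPES) and NIH/3T3 mouse (DMEM, 10% calf serum). Cells were seeded, left 24 h, then switched to serum-free DMEM-F12 with albumin, transferrin and insulin, with or without compound. Exposure was 3 days at 37 °C.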

[13] = Cytotoxicity against mouse NIH/3T3 cells after 3 days by MTS assay; type: cell-based; conditions: NIH3T3, 72 h
Outline: as §1

[14] = Cytotoxicity against human CRL7761 cells after 3 days by MTS assay; type: cell-based; conditions: 72 h
Outline: as §1

MCF7 [15] = test: Cytotoxicity against human MCF7 cells assessed as cell viability at 100 uM after 72 hrs by MTS assay; conditions: MCF7, 72 h
HT-29 [16] = test: Cytotoxicity against human HT-29 cells assessed as cell viability at 100 uM after 72 hrs by MTS assay; conditions: HT-29, 72 h
HepG2 [17] = test: Cytotoxicity against human HepG2 cells assessed as cell viability at 100 uM after 72 hrs by MTS assay; conditions: HepG2, 72 h

Sequence of DNA topoisomerase 2-alpha (Homo sapiens) (P11388 whole entry): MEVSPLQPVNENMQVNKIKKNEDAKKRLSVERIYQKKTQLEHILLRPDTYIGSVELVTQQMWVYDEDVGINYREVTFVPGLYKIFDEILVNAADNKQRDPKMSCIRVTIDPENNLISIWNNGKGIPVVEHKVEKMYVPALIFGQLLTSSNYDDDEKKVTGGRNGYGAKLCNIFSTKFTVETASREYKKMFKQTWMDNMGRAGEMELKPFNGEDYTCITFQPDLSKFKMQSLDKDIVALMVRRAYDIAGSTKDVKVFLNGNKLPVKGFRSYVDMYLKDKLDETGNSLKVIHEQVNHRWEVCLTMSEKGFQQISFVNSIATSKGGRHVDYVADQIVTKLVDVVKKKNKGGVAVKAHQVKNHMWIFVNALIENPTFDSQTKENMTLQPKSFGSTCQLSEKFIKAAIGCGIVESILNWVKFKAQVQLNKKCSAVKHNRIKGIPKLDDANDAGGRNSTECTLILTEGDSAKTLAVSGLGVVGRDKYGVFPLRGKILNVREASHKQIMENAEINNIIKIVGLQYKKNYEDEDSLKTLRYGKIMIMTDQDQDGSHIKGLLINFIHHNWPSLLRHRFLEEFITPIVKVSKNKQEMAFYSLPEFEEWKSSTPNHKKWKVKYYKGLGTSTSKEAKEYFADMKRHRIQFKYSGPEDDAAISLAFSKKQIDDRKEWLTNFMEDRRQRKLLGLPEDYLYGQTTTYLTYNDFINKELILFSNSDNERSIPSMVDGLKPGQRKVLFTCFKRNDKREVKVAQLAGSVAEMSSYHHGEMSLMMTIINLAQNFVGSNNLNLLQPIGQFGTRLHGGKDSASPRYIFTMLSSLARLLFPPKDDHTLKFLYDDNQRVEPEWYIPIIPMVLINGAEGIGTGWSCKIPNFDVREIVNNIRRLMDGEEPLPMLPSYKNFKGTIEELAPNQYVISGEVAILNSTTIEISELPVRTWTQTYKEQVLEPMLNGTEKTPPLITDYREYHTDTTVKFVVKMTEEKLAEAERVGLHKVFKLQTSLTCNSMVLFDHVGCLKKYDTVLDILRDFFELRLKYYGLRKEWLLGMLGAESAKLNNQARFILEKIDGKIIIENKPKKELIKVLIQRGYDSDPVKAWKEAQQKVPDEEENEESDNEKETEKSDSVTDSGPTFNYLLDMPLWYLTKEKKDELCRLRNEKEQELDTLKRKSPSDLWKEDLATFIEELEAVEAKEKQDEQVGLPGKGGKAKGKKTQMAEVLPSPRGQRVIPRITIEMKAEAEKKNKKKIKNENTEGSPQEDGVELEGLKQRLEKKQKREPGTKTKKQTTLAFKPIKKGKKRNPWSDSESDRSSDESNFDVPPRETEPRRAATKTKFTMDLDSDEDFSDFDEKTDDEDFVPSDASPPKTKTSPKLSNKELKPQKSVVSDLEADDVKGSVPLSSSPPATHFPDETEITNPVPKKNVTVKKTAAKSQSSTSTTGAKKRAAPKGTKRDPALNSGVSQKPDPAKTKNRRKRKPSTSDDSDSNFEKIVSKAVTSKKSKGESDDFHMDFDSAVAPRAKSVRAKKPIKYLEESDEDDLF

Compound	IC50 (HepG2 [1]) [µM]	inhibition [2] [%]	viability at 25 µM (HT-29 [3]) [%]	IC50 (MCF7 [4]) [µM]	IC50 (HT-29 [5]) [µM]	Activity (HT-29 [6]) [%]	inhibition [7] [%]	Activity (MCF7 [8]) [%]	viability at 25 µM (HepG2 [9]) [%]	Activity (Nucleic Acid) [%]	viability at 25 µM (MCF7 [10]) [%]	Activity (HepG2 [11]) [%]	inhibition [12]	IC50 (Vero) [µM]	IC50 [13] [µM]	IC50 [14] [µM]	viability at 100 µM (MCF7 [15]) [%]	viability at 100 µM (HT-29 [16]) [%]	viability at 100 µM (HepG2 [17]) [%]
C[C@@H]1O[C@@H](OCC#Cc2c(-c3ccccc3)[nH]c3ccccc23)C[C@H](N)[C@@H]1O	12.9	8.8	< 1	15.9	14	100	7.1	100	< 1	76.7	< 1	100	–	–	–	–	–	–	–
C[C@@H]1O[C@@H](OCC#Cc2c(-c3ccccc3)[nH]c3ccccc23)C[C@H](N)[C@H]1O	16.2	8.2	7	17.3	19.3	–	55.5	100	< 1	76.5	2	100	inactive	–	–	–	–	–	–
C[C@@H]1O[C@@H](OCC#Cc2c(-c3ccccc3)sc3ccccc23)C[C@H](N)[C@@H]1O	6	36.9	< 1	7.1	2.6	100	5.8	100	< 1	67.5	< 1	100	–	9.4	5.7	22.2	–	–	–
C#CCO[C@H]1C[C@H](N)[C@@H](O)[C@H](C)O1	–	–	–	–	–	–	–	–	–	–	–	–	–	–	–	–	123	91	105
Ic1c(-c2ccccc2)[nH]c2ccccc12	–	–	–	–	–	–	–	–	–	–	–	–	–	–	–	–	103	91	91
C[C@@H]1O[C@@H](OCC#Cc2c(-c3ccccc3)oc3ccccc23)C[C@H](N)[C@H]1O	7.7	25.5	< 1	5.4	6.5	100	5.5	100	< 1	50.5	< 1	100	–	10.6	6.5	> 25	–	–	–
OCC#Cc1c(-c2ccccc2)sc2ccccc12	–	–	68	–	–	–	–	–	97	–	90	–	–	–	–	–	37	8	17
Cc1ccc(S(=O)(=O)n2c(-c3ccccc3)cc3ccccc32)cc1	–	–	39	–	–	–	–	–	54	–	–	–	–	–	–	–	71	12	37
OCC#Cc1c(-c2ccccc2)oc2ccccc12	–	–	86	–	–	–	–	–	88	–	86	–	–	–	–	–	2	< 1	< 1
C#CCO[C@H]1CC[C@H](N)[C@H](C)O1	–	–	–	–	–	–	–	–	–	–	–	–	–	–	–	–	107	99	112
Cc1ccc(S(=O)(=O)n2c(-c3ccccc3)c(C#CCO)c3ccccc32)cc1	–	–	26	–	–	100	–	100	58	–	87	100	–	–	–	–	55	9	37
Ic1c(-c2ccccc2)oc2ccccc12	–	–	–	–	–	–	–	–	–	–	–	–	–	–	–	–	128	97	84
c1ccc(-c2cc3ccccc3s2)cc1	–	–	–	–	–	–	–	–	–	–	–	–	–	–	–	–	113	81	88
c1ccc(-c2cc3ccccc3o2)cc1	–	–	–	–	–	–	–	–	–	–	–	–	–	–	–	–	107	80	88
c1ccc(-c2cc3ccccc3[nH]2)cc1 [2-PHENYL-1H-INDOLE]	–	–	–	–	–	–	–	–	–	–	–	–	–	–	–	–	72	75	71
Cc1ccc(S(=O)(=O)n2c(-c3ccccc3)c(I)c3ccccc32)cc1	–	–	–	–	–	–	–	–	–	–	–	–	–	–	–	–	114	82	90
C[C@@H]1O[C@@H](OCC#Cc2c(-c3ccccc3)sc3ccccc23)C[C@H](N)[C@H]1O	17.2	32.2	< 1	15.8	10.9	100	22.2	100	2	73.6	2	100	–	–	–	–	–	–	–
C[C@@H]1O[C@@H](OCC#Cc2c(-c3ccccc3)[nH]c3ccccc23)CC[C@@H]1N	11.4	4	< 1	10.8	9.2	100	39.5	100	< 1	78.4	< 1	100	–	20.5	14.7	24	–	–	–
C[C@@H]1O[C@@H](OCC#Cc2c(-c3ccccc3)oc3ccccc23)CC[C@@H]1N	7.9	20.2	< 1	10.3	6.5	100	0	100	< 1	68.5	< 1	100	–	10.9	3.7	> 25	–	–	–
C#CCO[C@H]1C[C@H](N)[C@H](O)[C@H](C)O1	–	–	–	–	–	–	–	–	–	–	–	–	–	–	–	–	109	96	101
C[C@@H]1O[C@@H](OCC#Cc2c(-c3ccccc3)sc3ccccc23)CC[C@@H]1N	8.8	7.9	< 1	7.1	5.9	100	16.4	100	< 1	79.9	< 1	100	–	18.1	9.8	> 25	–	–	–
OCC#Cc1c(-c2ccccc2)[nH]c2ccccc12	–	–	81	–	–	100	–	100	87	–	121	100	–	–	–	–	109	79	87
